# Results from article PMC6189524 (Journal of Functional Foods, 2018).
# What was measured:
# [1] = Human bioavailability study: 24 h urinary excretion; type: in vivo; settings: humans; for 24 h urinary excretion, Snack: after 75 g baked snack; for 24 h urinary excretion, Snack / 24 h urinary excretion, Vegetable meal: per mg intake of corresponding compound; for 24 h urinary excretion, Vegetable meal: after 461 g vegetable meal
# Method in brief: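 Adult volunteers fasted overnight (≥10 h), then gave a fasted blood sample and spot urine. Each study meal was eaten within a targeted 15 min under nurse supervision. Urine was collected over 24 h postprandially, extracted liquid-liquid and analysed by LCMS for aglycones plus glucuronide, glucoside and sulfate conjugates. Results were expressed per mg intake, and the two meals were compared by paired t-test.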
# Caco-2/TC7 monolayer = experiment: Transport; type: in vitro ADME; settings: p < 0.05
# Method in brief: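 Snack or vegetable-mix samples went through a simplified simulated gastric/small-intestinal digestion including amylase, run to completion and centrifuged to clear supernatant. Supernatant mixed 1:1 with DMEM was applied to Caco-2/TC7 monolayers; DMEM with 40 µM quercetin or apigenin served as the buffer control. Papp = (dQ/dt)/(Co·A), from total basolateral metabolites plus aglycone; mean ± SD, n = 3.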
# Caco-2/TC7 cells = experiment: Uptake of quercetin and apigenin by Caco-2/TC7 cells from digestates; type: in vitro ADME; settings: all digestates and DMEM-only control; p < 0.05
# Method in brief: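 Clear supernatants from simplified simulated stomach/small-intestine digestion (with amylase) were diluted 1:1 in DMEM and applied to Caco-2/TC7 cells; DMEM with 40 µM quercetin or apigenin served as control. Uptake was summed from metabolites in medium, metabolites in cells and aglycone in cells, and the rate was this total divided by time. Mean ± SD, n = 3.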
# [2] = Determination of phytochemicals in food products; settings: for change during the baking process (dough to final product): snack ratio broccoli:onion:carrot:parsley = 2.1:5.5:11.4:1
# [3] = ref Rothwell, Day, & Morgan, 2005; cited from earlier work
# [4] = In vitro gastric-duodenal digestion; type: in vitro ADME; settings: both snack and vegetable meals
smiles,measurement,setting,value
"O=c1cc(-c2ccc(O)cc2)oc2cc(O[C@@H]3O[C@H](CO)[C@@H](O)[C@H](O)[C@H]3O)cc(O)c12 [A-7-Glc, apigenin-7-O-glucoside]","24 h urinary excretion, Difference (absolute) vegetable meal vs snack",[1],0.05 nmol per mg intake
same,"24 h urinary excretion, Snack",[1],0.15 ± 0.4 nmol/mg intake
same,"24 h urinary excretion, Vegetable meal",[1],0.21 ± 0.3 nmol/mg intake
O=C(O)[C@H]1O[C@@H](Oc2cc(O)c3c(=O)cc(-c4ccc(O)cc4)oc3c2)[C@H](O)[C@@H](O)[C@@H]1O [A-7-GlcA],"24 h urinary excretion, Difference (absolute) vegetable meal vs snack",[1],0.99 nmol per mg intake
same,"24 h urinary excretion, Snack",[1],6.32 ± 8.1 nmol/mg intake
same,"24 h urinary excretion, Vegetable meal",[1],5.33 ± 6.6 nmol/mg intake
"COc1cc(-c2oc3cc(O)cc(O)c3c(=O)c2O[C@@H]2O[C@H](C(=O)O)[C@@H](O)[C@H](O)[C@H]2O)ccc1O [IR-3-GlcA, isorhamnetin-3-glucuronide]","24 h urinary excretion, Difference (absolute) vegetable meal vs snack",[1],1.07 nmol per mg intake
same,"urinary levels in 24 h urine, snack versus vegetable meal (paired t-test)",[1],significantly differed
same,"24 h urinary excretion, Snack",[1],1.60 ± 2.0 nmol/mg intake
same,"24 h urinary excretion, Vegetable meal",[1],2.67 ± 2.7 nmol/mg intake
"O=c1c(O[C@@H]2O[C@H](CO)[C@@H](O)[C@H](O)[C@H]2O)c(-c2ccc(O)c(O)c2)oc2cc(O)cc(O)c12 [Quercetin-3-Glc, quercetin-3-O-glucoside]","24 h urinary excretion, Difference (absolute) vegetable meal vs snack",[1],0.03 nmol per mg intake
same,"24 h urinary excretion, Snack",[1],0.04 ± 0.1 nmol/mg intake
same,"24 h urinary excretion, Vegetable meal",[1],0.07 ± 0.1 nmol/mg intake
"O=C(O)[C@H]1O[C@@H](Oc2c(-c3ccc(O)c(O)c3)oc3cc(O)cc(O)c3c2=O)[C@H](O)[C@@H](O)[C@@H]1O [Quercetin-3-GlcA, quercetin-3-glucuronide]","24 h urinary excretion, Difference (absolute) vegetable meal vs snack",[1],0.23 nmol per mg intake
same,"24 h urinary excretion, Snack",[1],4.17 ± 3.3 nmol/mg intake
same,"24 h urinary excretion, Vegetable meal",[1],4.40 ± 2.5 nmol/mg intake
O=c1c(OS(=O)(=O)O)c(-c2ccc(O)c(O)c2)oc2cc(O)cc(O)c12 [Quercetin-3-sulfate],"24 h urinary excretion, Difference (absolute) vegetable meal vs snack",[1],0.79 nmol per mg intake
same,"24 h urinary excretion, Snack",[1],2.58 ± 1.9 nmol/mg intake
same,"24 h urinary excretion, Vegetable meal",[1],3.36 ± 1.8 nmol/mg intake
"CC(=O)N[C@@H](CSC(=S)NCCCC[S+](C)[O-])C(=O)O (stereo partly drawn) [Sulforaphane-NAC, sulforaphane-N-acetyl-cysteine]","24 h urinary excretion, Difference (absolute) vegetable meal vs snack",[1],236.4 nmol per mg intake
same,"urinary levels in 24 h urine, snack versus vegetable meal (paired t-test)",[1],approached significance
same,"24 h urinary excretion, Snack",[1],272.17 ± 280.8 nmol/mg intake
same,"24 h urinary excretion, Vegetable meal",[1],508.54 ± 450.9 nmol/mg intake
C[S+]([O-])CCCCN=C=S (stereo not drawn) [Sulforaphane],"24 h urinary excretion, Difference (absolute) vegetable meal vs snack",[1],7.47 nmol per mg intake
same,"24 h urinary excretion, Snack",[1],36.25 ± 27.9 nmol/mg intake
same,"24 h urinary excretion, Vegetable meal",[1],43.72 ± 44.2 nmol/mg intake
O=c1cc(-c2ccc(O)cc2)oc2cc(O)cc(O)c12 [apigenin],"24 h urinary excretion, Difference (absolute) vegetable meal vs snack",[1],0.19 nmol per mg intake
same,"urinary levels in 24 h urine, snack versus vegetable meal (paired t-test)",[1],not significantly different
same,"24 h urinary excretion, Snack",[1],3.37 ± 6.6 nmol/mg intake
same,"24 h urinary excretion, Vegetable meal",[1],3.55 ± 4.6 nmol/mg intake
same,Papp compared to quercetin,Caco-2/TC7 monolayer,higher
same,rate of uptake compared to quercetin,Caco-2/TC7 cells,significantly higher
same,change during the baking process (dough to final product),[2],+6%
same,lipophilicity compared to quercetin,[3],higher lipophilicity
C[S+]([O-])CCCC/C(=N\OS(=O)(=O)O)S[C@@H]1O[C@H](CO)[C@@H](O)[C@H](O)[C@H]1O (stereo partly drawn) [glucoraphanin],"urinary levels in 24 h urine, snack versus vegetable meal (paired t-test)",[1],not significantly different
same,change during the baking process (dough to final product),[2],−14%
CC1=C[C@H](O)CC(C)(C)[C@H]1/C=C/C(C)=C/C=C/C(C)=C/C=C/C=C(C)/C=C/C=C(C)/C=C/C1=C(C)C[C@@H](O)CC1(C)C [lutein],present in the liquid phase after in vitro digestion,[4],around 0.4 mg
O=c1c(O)c(-c2ccc(O)c(O)c2)oc2cc(O)cc(O)c12 [quercetin],"24 h urinary excretion, Difference (absolute) vegetable meal vs snack",[1],0.38 nmol per mg intake
same,"urinary levels in 24 h urine, snack versus vegetable meal (paired t-test)",[1],not significantly different
same,"24 h urinary excretion, Snack",[1],0.34 ± 0.7 nmol/mg intake
same,"24 h urinary excretion, Vegetable meal",[1],0.72 ± 1.3 nmol/mg intake
same,change during the baking process (dough to final product),[2],+12%
CC1=C(/C=C/C(C)=C/C=C/C(C)=C/C=C/C=C(C)/C=C/C=C(C)/C=C/C2=C(C)CCCC2(C)C)C(C)(C)CCC1 [β-carotene],yield in the final product,"[2]; dough with only carrots, after baking",31.8 % (w/w)
same,threshold value above which lost during the baking process,[2]; final snack product,10–13 mg per 100 g dry matter
same,present in the liquid phase after in vitro digestion,[4],no detectable
